In assay [1] the target is Rhodesain (Trypanosoma brucei rhodesiense) (UniProt Q95PM0). The assay is described as follows: Inhibition of Trypanosoma brucei rhodesain expressed in Pichia pastoris at 20 uM using Z-phe-Arg-AMC as substrate preincubated for 1 hr followed by substrate addition by fluorescence assay. In short, it runs like this:
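Enzyme at 0.8 nM final with compound at 20 μM final, 1 h preincubation in 50 mM sodium acetate pH 5.5 with 2 mM DTT and 0.01% Triton X-100. Z-Phe-Arg-AMC (10 μM) then added. Cleavage rate (RFU/sec) read at 25 °C, ex 355/em 460 nm. E-64 (10 μM) served as 100% inhibition control.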

The test system of assay [2] is Trypanosoma brucei. The assay is described as follows: Antitrypanosomal activity against Trypanosoma brucei 427 bloodstream forms assessed as parasitic growth inhibition after 48 hrs by alamar blue assay. It counts as functional, organism-based. As to conditions: Trypanosoma brucei, 427, 48 h. In short, it runs like this: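 Bloodstream forms in supplemented HMI-9 medium (10% FBS, 10% Serum Plus, cysteine, hypoxanthine, β-mercaptoethanol, thymidine, pyruvate, bathocuproinesulfonate, Tween 80), 5 × 10³ cells/well, compound exposure 48 h in DMSO. Alamar blue then added, 4 h at 37°C; fluorescence ex 530/em 590 nm. Triplicates; IC50 from 0.3–50 μM range; suramin positive control.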

Another assay concerns HepG2. The assay is described as follows: Cytotoxicity against human HepG2 cells assessed as decrease in cell viability after 72 hrs by MTT assay. The class given is cell-based. The note with it: HepG2, 72 h. A digest of the protocol: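 HepG2 cells kept in DMEM:F12 with 10% FBS, pen/strep and 0.0125% Tween 80 at 37°C, 5% CO2. Cells trypsinized, seeded at 5 × 10⁵ cells/mL and left ~24 h, then given compounds in DMSO for 72 h. Medium replaced with MTT-containing medium for 1.5 h; formazan dissolved in DMSO; A550. Triplicates. Controls: 10% SDS, podophyllotoxin.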

For assay [3], the system named is Trypanosoma brucei. The assay is described as follows: Antitrypanosomal activity against luciferase expressing Trypanosoma brucei STIB795 bloodstream forms infected in NMRI mouse assessed as parasitic growth inhibition at 50 to 100 mg/kg, ip administered for 4 consecutive days starting at 3 days post infection measured at 24 hrs post dose by live imaging analysis. It counts as functional, organism-based. A digest of the protocol:
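Groups of four female mice, each inoculated ip with 1 × 10⁴ bloodstream forms. Groups: control, 50 mg/kg/day and 100 mg/kg/day. Dosing ip in water plus 10% DMSO began 3 days post-infection. Parasitemia followed by live imaging. Moribund mice euthanized once parasitemia was detected.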

In assay [4] the target is Rhodesain (Trypanosoma brucei rhodesiense) (UniProt Q95PM0). The assay is described as follows: Inhibition of Trypanosoma brucei rhodesain expressed in Pichia pastoris assessed as rato of Kinact to Ki using Z-phe-Arg-AMC as substrate preincubated for 1 hr followed by substrate additon by fluorescence assay. A digest of the protocol: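 Time-dependent inactivation study: rhodesain mixed with inhibitor (0, 0.06, 0.12, 0.24, 0.97, 3.9 μM) in assay buffer (50 mM sodium acetate pH 5.5, 2 mM DTT, 0.01% Triton X-100). Aliquots drawn every 10 min, assayed with 10 μM Z-Phe-Arg-AMC, RFU/sec followed 7 min at 25 °C (ex 355/em 460 nm). Analysed by pseudo-first-order inhibition plots.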
Chain of Rhodesain (Trypanosoma brucei rhodesiense) (Q95PM0 1-450): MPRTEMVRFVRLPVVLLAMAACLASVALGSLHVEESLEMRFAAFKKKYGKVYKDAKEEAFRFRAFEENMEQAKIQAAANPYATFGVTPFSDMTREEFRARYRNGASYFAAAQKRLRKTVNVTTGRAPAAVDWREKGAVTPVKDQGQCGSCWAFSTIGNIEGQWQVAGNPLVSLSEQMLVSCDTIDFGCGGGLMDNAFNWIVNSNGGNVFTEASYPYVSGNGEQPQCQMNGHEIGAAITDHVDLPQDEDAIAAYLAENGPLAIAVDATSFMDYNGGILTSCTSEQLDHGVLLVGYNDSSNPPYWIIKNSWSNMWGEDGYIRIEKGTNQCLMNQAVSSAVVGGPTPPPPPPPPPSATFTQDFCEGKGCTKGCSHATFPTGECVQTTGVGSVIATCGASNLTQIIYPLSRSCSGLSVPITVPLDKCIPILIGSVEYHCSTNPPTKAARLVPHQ

The target of another assay is Rhodesain (Trypanosoma brucei rhodesiense, UniProt Q95PM0). The assay is described as follows: Inhibition of Trypanosoma brucei rhodesain expressed in Pichia pastoris using Z-phe-Arg-AMC as substrate preincubated for 1 hr followed by substrate addition by fluorescence assay. A digest of the protocol:
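Rhodesain at 0.8 nM final was pre-incubated 1 h with compound at 20 μM final in 50 mM sodium acetate pH 5.5, 2 mM DTT, 0.01% Triton X-100. Then 10 μM Z-Phe-Arg-AMC was added, and cleavage was read as RFU/sec at 25 °C (ex 355/em 460 nm). E-64 (10 μM) defined 100% inhibition.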

Assay [5] has as its target Procathepsin L (Homo sapiens) (UniProt P07711). The assay is described as follows: Inhibition of human liver cathepsin L using Z-phe-Arg-AMC as substrate at 0.1 to 125 uM preincubated for 1 hr followed by substrate addition by fluorescence assay. A digest of the protocol:
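Human liver CatL at 0.58 nM in 400 mM sodium acetate pH 5.5 with 8 mM DTT, 4 mM EDTA and 0.01% Triton X-100. Enzyme and compound preincubated 1 h, then Z-Phe-Arg-AMC (20 μM) added. AMC fluorescence rate read at ex 355/em 460 nm, 25 °C.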

The values below come from ChEMBL document CHEMBL4219195, “Discovery of a quinoline-based phenyl sulfone derivative as an antitrypanosomal agent” (Bioorg Med Chem Lett, 2018).

The source made the active and inactive calls. The calls are words filed in the database; no cut-off is given here.

Chain of Rhodesain (Q95PM0 whole entry): as the sequence (Q95PM0 1-450) above
Chain of Procathepsin L (Homo sapiens) (P07711 114-333 limits assumed): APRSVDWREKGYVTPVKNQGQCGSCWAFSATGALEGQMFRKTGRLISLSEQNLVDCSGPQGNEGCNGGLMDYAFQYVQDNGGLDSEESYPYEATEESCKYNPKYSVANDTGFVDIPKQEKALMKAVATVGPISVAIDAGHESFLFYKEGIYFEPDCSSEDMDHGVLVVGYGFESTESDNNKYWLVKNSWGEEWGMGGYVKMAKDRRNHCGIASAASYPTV

With `O=C(Cc1ccc(OC/C=C/S(=O)(=O)c2ccccc2)cc1)Oc1ccc2cc(Br)ccc2c1`, in assay [1], the inhibition result is “inactive”. Moreover, the IC50 in the assay with Trypanosoma brucei [2] is 2.18 µM; with HepG2 it was more than 80 µM.
As to `CC1(C)C2CC=C(CCOC(=O)Cc3ccc(OC/C=C/S(=O)(=O)c4ccccc4)cc3F)C1C2` (configuration not stated), the inhibition result in assay [1] is “inactive”. The IC50 was 7.03 µM in the assay on Trypanosoma brucei [2] and more than 20 µM with HepG2.
Taken in the same sequence, the figures for `CC1(C)C2CC[C@]1(C)C(NC(=O)Cc1ccc(OC/C=C/S(=O)(=O)c3ccccc3)cc1)C2` (some centres not stated) were “inactive”, 10.8 µM and more than 20 µM.
On to `O=C(Cc1ccc(OC/C=C/S(=O)(=O)c2ccccc2)cc1)Oc1ccc(C(F)(F)F)cc1`, for which, in assay [1], the inhibition entry was “inactive”. In addition, the IC50 with Trypanosoma brucei [2] and in the assay with HepG2 was more than 20 µM throughout.
As to `CC1(C)C2CC=C(COC(=O)Cc3ccc(OC/C=C/S(=O)(=O)c4ccccc4)cc3)C1C2` (configuration not stated), the inhibition result in assay [1] is “inactive”. Moreover, the IC50 in the assay on Trypanosoma brucei [2] and with HepG2 was more than 20 µM in each case.
`O=C(Cc1ccc(OC/C=C/S(=O)(=O)c2ccccc2)cc1)Oc1ccc(Cc2ccccc2)cc1`: the inhibition result in assay [1] was “inactive”. In addition, the IC50 in the assay on Trypanosoma brucei [2] is 1.47 µM; with HepG2, more than 80 µM.
As for `CC1(C)[C@H]2CC=C(CCOC(=O)Cc3ccc(OC/C=C/S(=O)(=O)c4ccccc4)c(Cl)c3)[C@@H]1C2`, the inhibition entry in assay [1] was “inactive”. Further, the IC50 in the assay on Trypanosoma brucei [2] is 3.04 µM; with HepG2 it was more than 80 µM.
With `CC(C)CCC[C@@H](C)[C@H]1CC[C@H]2[C@@H]3CC[C@H]4C[C@@H](OC(=O)Cc5ccc(OC/C=C/S(=O)(=O)c6ccccc6)cc5)CC[C@]4(C)[C@H]3CC[C@]12C`, in assay [1], the inhibition result is “inactive”. For the same molecule, the IC50 in the assay on Trypanosoma brucei [2] and in the assay with HepG2 was more than 20 µM in each case.
With `C[C@H](OC(=O)Cc1ccc(OC/C=C/S(=O)(=O)c2ccccc2)cc1)c1ccc2ccccc2c1`, the inhibition entry in assay [1] was “inactive”. Besides, the 50% inhibitory concentration (IC50) with Trypanosoma brucei [2] was 5.62 µM; in the assay on HepG2 it was more than 20 µM.
Regarding `CN1CCC(NC(=O)Cc2ccc(OC/C=C/S(=O)(=O)c3ccccc3)cc2)CC1`, the inhibition result in assay [1] is “inactive”. Moreover, the IC50 in the assay with Trypanosoma brucei [2] and in the assay with HepG2 was more than 20 µM each time.
`COc1cc([C@@H]2c3cc4c(cc3[C@H](O)[C@H]3COC(=O)[C@H]23)OCO4)cc(OC)c1OC` [PODOFILOX]: in the assay on HepG2, the IC50 worked out at 0.008 µM.
Turning to `O=C(Cc1ccc(OC/C=C/S(=O)(=O)c2ccccc2)cc1)Nc1cccc2cccnc12`, the inhibition entry in assay [1] was “inactive”. Besides, the IC50 in the assay on Trypanosoma brucei [2] was 0.76 µM; in the assay with HepG2 it was more than 80 µM. Also, the result in the assay on Trypanosoma brucei [3] was inactive.
For the molecule `CC1(C)[C@@H]2CC[C@@](C)(C2)[C@@H]1OC(=O)Cc1ccc(OC/C=C/S(=O)(=O)c2ccccc2)cc1`, the inhibition result in assay [1] was “inactive”. In addition, the IC50 with Trypanosoma brucei [2] came out at 4.04 µM; in the assay with HepG2 it was 11.9 µM.
As to `O=C(Cc1ccc(OC/C=C/S(=O)(=O)c2ccccc2)cc1)NC12CC3CC(CC(C3)C1)C2`, in assay [1], the inhibition result is “inactive”. The figures for the IC50 with Trypanosoma brucei [2] and with HepG2 were 11.7 µM and more than 20 µM, respectively.
Regarding `C[C@H](NC(=O)Cc1ccc(OC/C=C/S(=O)(=O)c2ccccc2)cc1)c1ccc2ccccc2c1`, the inhibition result in assay [1] was “inactive”. Besides, the values for the IC50 in the assay with Trypanosoma brucei [2] and with HepG2 were 5.45 µM and more than 20 µM, respectively.
Take `O=C(Cc1ccc(OC/C=C/S(=O)(=O)c2ccccc2)cc1)Oc1ccc(C2CCCC2)cc1`: the inhibition entry in assay [1] was “inactive”. The results for the IC50 in the assay on Trypanosoma brucei [2] and in the assay with HepG2 were 6.04 µM and more than 20 µM, respectively.
As to `Cc1ccc(C(=O)Nc2ccc(S(=O)(=O)O)c3cc(S(=O)(=O)O)cc(S(=O)(=O)O)c23)cc1NC(=O)c1cccc(NC(=O)Nc2cccc(C(=O)Nc3cc(C(=O)Nc4ccc(S(=O)(=O)O)c5cc(S(=O)(=O)O)cc(S(=O)(=O)O)c45)ccc3C)c2)c1` [SURAMIN], the IC50 with Trypanosoma brucei [2] came out at 0.004 µM.
As to `CC1(C)C2CC[C@]1(C)C(OC(=O)Cc1ccc(OC/C=C/S(=O)(=O)c3ccccc3)cc1)C2` (some centres not stated), the inhibition result in assay [1] was “inactive”. Further, the figures for the IC50 in the assay with Trypanosoma brucei [2] and in the assay with HepG2 were 7.16 µM and more than 20 µM, respectively.
As to `O=C(N[C@H](/C=C/S(=O)(=O)c1ccccc1)CCc1ccccc1)c1cccc2cccnc12`, the inhibition result in assay [1] was “Active”. Also, the Ratio in assay [4] came out at 99 M⁻¹ s⁻¹. Moreover, the IC50 in the assay on Trypanosoma brucei [2] is 5.97 µM; in the assay on HepG2 it was more than 80 µM; at Rhodesain it was 0.8 µM. Also, the inhibition result in assay [5] was “inactive”.
With `O=C(Cc1ccc(OC/C=C/S(=O)(=O)c2ccccc2)cc1)OC1CCC[C@@H]2CCCC[C@H]12` (some centres not stated), in assay [1], the inhibition result was “inactive”. Also, the IC50 was 5.63 µM in the assay with Trypanosoma brucei [2] and more than 20 µM with HepG2.
As to `CC1(C)[C@H]2CC=C(CCOC(=O)Cc3ccc(OC/C=C/S(=O)(=O)c4ccccc4)cc3)[C@@H]1C2`, the inhibition result in assay [1] was “inactive”. The IC50 in the assay on Trypanosoma brucei [2] was 2.01 µM; in the assay on HepG2, more than 80 µM.
As for `CC1=C[C@@H](OC(=O)Cc2ccc(OC/C=C/S(=O)(=O)c3ccccc3)cc2)C2C[C@H]1C2(C)C`, the inhibition entry in assay [1] is “inactive”. The IC50 in the assay with Trypanosoma brucei [2] and in the assay on HepG2 was more than 20 µM each time.
`CC(C)c1ccc(OC(=O)Cc2ccc(OC/C=C/S(=O)(=O)c3ccccc3)cc2)cc1`: the inhibition result in assay [1] was “inactive”. Besides, the IC50 with Trypanosoma brucei [2] and in the assay on HepG2 was more than 20 µM throughout.
As for `CCCN1CCC(NC(=O)Cc2ccc(OC/C=C/S(=O)(=O)c3ccccc3)cc2)CC1`, the inhibition result in assay [1] was “inactive”. The IC50 in the assay with Trypanosoma brucei [2] and in the assay on HepG2 was more than 20 µM throughout.
